An excerpt weighted towards active compounds, which were near 3.7% of everything screened.
KCNK3 inh: human KCNK3 channel inhibitors, primary screen, CHO cells, FluxOR thallium flux, B-score | AID 602410, 2012 | B-score at 10 µM | FluxOR fluorescence; hits give low values | 340,000 tested, 0.84% active | Potassium channel subfamily K member 3 (Homo sapiens), O14649;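 active = B-score under library mean minus 4 SD, starting fluorescence ratio at most library mean plus 5 SD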;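 also: more negative B-score means stronger inhibition of thallium flux through KCNK3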
KCNQ1 block: inhibitors of human KCNQ1 channel, primary screen, cell-based, thallium flux, high-throughput. 310,000 tested, 1.3% active. CHO-K1 KCNQ1, FluxOR thallium flux fluorescence; hits give high values. Potassium voltage-gated channel subfamily KQT member 1 (Homo sapiens), P51787. B-score at 10 µM;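 active = compounds whose thallium flux B-score, printed positive for inhibition, exceeds three library SD while starting fluorescence stays within three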;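 also: channel opened by potassium depolarization with thallium stimulus after 20 min compound exposure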
Target sequence (P51787 whole entry, looked up): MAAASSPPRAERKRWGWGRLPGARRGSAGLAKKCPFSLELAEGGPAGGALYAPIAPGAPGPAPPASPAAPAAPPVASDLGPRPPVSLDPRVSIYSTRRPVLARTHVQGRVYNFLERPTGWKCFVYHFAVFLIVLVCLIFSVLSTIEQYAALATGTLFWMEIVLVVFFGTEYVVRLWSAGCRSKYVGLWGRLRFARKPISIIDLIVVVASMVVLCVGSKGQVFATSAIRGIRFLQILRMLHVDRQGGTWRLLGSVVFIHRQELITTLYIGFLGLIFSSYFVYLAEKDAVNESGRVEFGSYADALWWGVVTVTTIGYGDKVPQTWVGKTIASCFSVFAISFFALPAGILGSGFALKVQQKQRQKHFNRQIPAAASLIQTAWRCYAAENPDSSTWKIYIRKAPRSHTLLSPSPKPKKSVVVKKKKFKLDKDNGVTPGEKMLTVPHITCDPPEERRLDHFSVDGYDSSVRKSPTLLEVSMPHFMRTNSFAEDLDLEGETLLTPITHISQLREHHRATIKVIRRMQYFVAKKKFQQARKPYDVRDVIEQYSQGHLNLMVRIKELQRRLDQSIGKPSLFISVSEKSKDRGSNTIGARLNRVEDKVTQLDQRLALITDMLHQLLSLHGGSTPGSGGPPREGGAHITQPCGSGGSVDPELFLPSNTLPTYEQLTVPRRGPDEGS
KCNK9 inh: KCNK9 potassium channel inhibitors, primary screen, HEK293 cells, thallium flux. AID 488922, 2010. FluxOR thallium flux fluorescence; hits give low values. 310,000 tested, 1.2% active. Potassium channel subfamily K member 9 (Homo sapiens), Q9NPC2. B-score at 10 µM;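 active = ratio B-score over 3 SD below the library mean, with starting fluorescence within 5 SD of its mean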;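 also: negative B-score means less thallium flux so channel inhibition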
hERG rescue: hERG rescue from dofetilide block, primary screen, cell-based, CHO-hERG, FluxOR thallium flux, dofetilide IC70; Voltage-gated inwardly rectifying potassium channel KCNH2 (Homo sapiens), Q12809; dofetilide IC70 present; activation (rescue from dofetilide block), less the hit threshold, % at 10 µM; 310,000 tested, 0.51% active; AID 1511, 2009;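 active = activation above the mean of controls blocked by dofetilide plus 5 SD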;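 also: thallium influx through hERG after potassium depolarization seen as dye fluorescence rise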
Kir21 inh: inhibitors of mouse Kir2.1 inward-rectifier potassium channel; Inward rectifier potassium channel 2 (Mus musculus), P35561; HEK293-Kir2.1, FluxOR thallium flux fluorescence; hits give low values; B-score at 10 µM; 310,000 tested, 0.85% active; AID 1672, 2009;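 active = fluorescence ratio B-score at or below minus 3 SD of library scores, with starting-brightness B-score within 2 SD, cut at about -4.2 in these data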;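 also: channel flux triggered by added potassium and thallium sulfate stimulus; B-score of peak minus minimum fluorescence over baseline after thallium stimulus; more negative B-score means stronger Kir2.1 block with less thallium influx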
KCNQ1 pot: potentiators or activators of KCNQ1 channel, primary screen, cell-based, thallium flux, high-throughput | Potassium voltage-gated channel subfamily KQT member 1 (Homo sapiens), P51787 | CHO-K1 KCNQ1, thallium flux FluxOR fluorescence; hits give high values | B-score at 10 µM | 310,000 tested, 0.35% active | AID 2648, 2010;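 active = fluorescence ratio B-score, a plate-corrected score, at least three library SD, with initial intensity B-score within 5 SD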
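Assay system: CHO-K1 cells stably expressing KCNQ1. Medium: assay buffer for compound exposure, DMSO matched across wells. Timing: 37 °C overnight plating, 90-min dark dye load, 20-min compound pretreatment. Signal: kinetic FluxOR fluorescence, 10 s baseline plus 110 s post-stimulus.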
An asterisk follows results filed as active; i = inactive; · = no result shown.

SMILES | KCNK3 inh | KCNQ1 block | KCNK9 inh | hERG rescue | Kir21 inh | KCNQ1 pot
CSc1cccc(NC(=O)CCCn2c(=O)c3cccn3c3cccnc32)c1 | i | i | i | -5.5 | -1.85 | i
O=S(=O)(Nc1ccc(S(=O)(=O)N2CCOCC2)cc1)c1ccc(Br)cc1 | i | i | i | -4.4 | -0.72 | i
CC(C)(C)c1ccc(OCc2nc(-c3ccccn3)no2)c(Br)c1 | i | i | -6.83* | -7.5 | -0.41 | i
CN1CCN(NC(=O)c2cc(-c3ccc(Cl)s3)nc3ccccc23)CC1 | i | i | i | -11.8 | -4.52* | i
Cc1ccc(C(=O)N2CCC(C(=O)c3ccc(F)cc3)CC2)cc1 | i | · | · | · | · | ·
CN1CCN(c2ncc(CN3C(=O)c4ccccc4C3=O)s2)CC1 | i | i | i | 5.9* | -0.79 | i
O=C(Nc1ccc(N2CCCC2)c(Cl)c1)c1ccc2c(c1)OCCO2 | i | i | i | -6.2 | 1.26 | i
Cc1ccc(N2CC(C(=O)Nc3ncc([N+](=O)[O-])s3)CC2=O)cc1 (stereo unspecified) | i | 6* | i | -6.8 | -1.22 | i
O=C(CN(C1CCCCC1)S(=O)(=O)c1ccc(Cl)cc1)N1CCOCC1 | i | i | i | -18.3 | -0.39 | i
CCN(CC)CCN(CC(=O)N(C1CCCCC1)C1CCCCC1)C(=O)c1ccco1 | i | i | i | -10.2 | -4.38* | i
Cc1ccc(C(C(=O)NCC2CCCO2)N(C(=O)c2snc(C(N)=O)c2N)c2ccc(C)c(C)c2)o1 (stereo unspecified) | i | i | i | -4.2 | 0.62 | i
CCC(C)c1ccccc1NC(=O)c1[nH]c(C)c(C(C)=O)c1C (stereo unspecified) | i | i | i | 5.8* | -0.68 | i
Cc1cc(C)nc(SCCCNCc2c(F)cccc2Cl)n1 | i | i | i | -8.3 | -2.09 | i
COc1cc(C(=O)OCC(=O)NC2CCCCC2)cc2c1OCCO2 | i | · | · | · | · | ·
COc1ccccc1/C=C/C(=O)N1CCN(S(=O)(=O)c2cc(C)ccc2C)CC1 | -8.78* | · | · | · | · | ·
CN1CCN(c2ccc(NC(=O)c3ccc(Br)o3)cc2)CC1 | i | i | i | 1.2 | -0.24 | 13*
COc1cccc(-c2c3c([nH]c(=O)c2C#N)CCc2cc(OC)ccc2-3)c1 | · | i | i | 2.6 | 0.35 | i
CCCCCC(=O)NC(NC(=S)NC1CCS(=O)(=O)C1)C(Cl)(Cl)Cl (stereo unspecified) | i | i | i | 5.6* | 0.19 | i
COC(=O)c1sc(C(F)(F)F)c(-c2ccccc2)c1S(=O)(=O)N1CCOCC1 | i | · | · | · | · | ·
Cc1cc(N/N=C/c2cccc(F)c2)nc(NCc2ccccc2)n1 | i | 8* | i | -31.0 | 0.14 | i
CCc1cc(C(=O)NCC(c2ccco2)N2CCCCC2)sc1C (stereo unspecified) | i | · | · | · | · | ·
COc1cc(CNCCCN2CCOCC2)cc(Br)c1OCc1ccc(Cl)cc1 | i | i | i | -21.3 | -8.18* | i
COc1ccc(NC(=O)CN2CCOCC2)cc1 | i | i | i | 7.0* | 1.78 | i
COc1ccc(CCC(=O)NNC(=O)Cn2nc(C)cc2C)cc1 | i | i | i | -8.3 | -0.72 | i
Cc1ccc(-n2c(N)cc(=O)nc2SCC(=O)N2CCN(c3ccccc3)CC2)cc1C | i | i | i | -4.9 | 0 | i
SMILES | KCNK3 inh | KCNQ1 block | KCNK9 inh | hERG rescue | Kir21 inh | KCNQ1 pot
CC[n+]1c(/C=C2\C=C(C)CC(C)C2)sc2ccccc21 (stereo unspecified) | i | 6* | i | -22.8 | -0.1 | i
Cc1cc(NC(=O)CSc2nc3ccccc3n2CCC#N)no1 | i | i | i | 4.9* | 0.41 | i
CCOC(=O)c1sc(NN=C(C(=O)OC)C(=O)OC)c(C(=O)OCC)c1C | i | i | i | 9.0* | 0.03 | 8*
CS(=O)(=O)Nc1nc2n(n1)C(c1ccccc1)C=C(c1ccc(Br)cc1)N2 (stereo unspecified) | i | 12* | i | -17.3 | -4.41 | i
OC(CNCc1ccccc1F)(c1ccc(F)cc1)c1ccc(F)cc1 | i | i | -7.03* | -9.1 | -1.33 | i
O=C(CC1SC(N2CCOCC2)=NC1=O)Nc1cccc(C(F)(F)F)c1 (stereo unspecified) | i | · | · | · | · | ·
COc1cc(/C=C2\C(=O)ON=C2c2ccc(Cl)cc2)ccc1O | i | i | i | -10.5 | -4.75* | i
O=S(=O)(NCc1cccs1)c1ccc(Br)cc1 | i | i | i | -7.0 | -1.27 | i
O=C(CCCN1C(=O)/C(=C\c2ccccc2)SC1=S)Nc1cccc(C(=O)O)c1 | i | i | i | -5.8 | 1.95 | i
CCOC(=O)CSc1nc2ccccc2c(=O)n1Cc1ccco1 | i | i | i | -8.1 | 0.64 | i
C=CCN1C(=O)S/C(=C/c2ccc(Sc3nc4ccccc4[nH]3)o2)C1=O | i | 6* | i | -3.1 | 0.04 | i
Cc1ccc(CNC(=O)c2cn(C)c(=O)c3c2c2ccccc2n3C)o1 | i | i | i | -9.0 | 0.03 | i
Cn1c(CNc2nc(-c3ccccc3)cs2)nnc1SCC(=O)OC1CCCCC1 | i | i | i | -10.9 | -5.36* | i
CC(C)Nc1ccc(Nc2ccnc3cc4ccccc4cc23)cc1 | i | 9* | i | -32.9 | -6.4* | i
O=C(COc1ccc([N+](=O)[O-])cc1)N/N=C/c1cc([N+](=O)[O-])ccc1N1CCOCC1 | i | i | i | -2.9 | 0.13 | i
O=[N+]([O-])c1cc(Cl)cc(/C=N/Nc2nc3ccccc3s2)c1O | i | 6* | i | -7.7 | -0.17 | i
O=C(NCCc1ccccc1)c1ccc2nc(N3CCOCC3)sc2c1 | i | i | i | -7.6 | 1.01 | i
